Experimental data as given in article PMC3422576 (Science translational medicine, 2010).
Each block holds one compound with its values, some of them ahead of it.

What was measured:
resistant tumor cells = experiment: Ex-vivo medulloblastoma proliferation assay; format: cell-based, mouse; conditions: cells freshly isolated from resistant tumors
[1] = system: Ptch+/−p53−/− medulloblastoma tumors; experiment: Ptch+/−p53−/− medulloblastoma allograft efficacy study in nude mice; format: in vivo, mouse
Mouse Smo S391N = Mouse Smo S391N (Mus musculus, UniProt P56726, S391N); format: cell-based
Procedure, shortened: (§1)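 C3H10T1/2 cells transiently co-transfected with HA-tagged mouse Smo (wild-type or point mutant, in pcDNA3.1), a Gli-luciferase reporter and TK-driven renilla luciferase. Serial dilutions of test compound (0.001 to 10 μM final) added 24 h post-transfection. Firefly and renilla luciferase read by dual-luciferase assay after a further 24 h. Percent inhibition calculated relative to DMSO control.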

Mouse Smo Wild-type = Mouse Smo Wild-type (Mus musculus, UniProt P56726); format: cell-based
Procedure, shortened: as §1

Mouse Smo L225R = Mouse Smo L225R (Mus musculus, UniProt P56726, L225R); format: cell-based
Procedure, shortened: as §1

Mouse Smo N223D = Mouse Smo N223D (Mus musculus, UniProt P56726, N223D); format: cell-based
Procedure, shortened: as §1

Mouse Smo D388N = Mouse Smo D388N (Mus musculus, UniProt P56726, D388N); format: cell-based
Procedure, shortened: as §1

[2] = system: Gli1, Ptch1, Ptch2 and CyclinD1 mRNA; experiment: Hh target gene mRNA in Ptch+/−Hic1+/− medulloblastoma allografts in nude mice; format: in vivo, mouse; conditions: Ptch+/−Hic1+/− allograft, oral, initial treatment
mouse Smo = mouse Smo (Mus musculus, UniProt P56726); experiment: Smo Agonist 1.5 displacement assay, mouse Smo; format: binding
[3] = system: Ptch+/−Hic+/− medulloblastoma tumors; experiment: Ptch+/−Hic+/− medulloblastoma allograft efficacy study in nude mice; format: in vivo, mouse
human Smo = human Smo (Homo sapiens, UniProt Q99835); experiment: Smo Agonist 1.5 displacement assay, human Smo; format: binding
Gli1 mRNA = Gli1 mRNA in Ptch+/−p53−/− medulloblastoma allografts in nude mice; format: in vivo, mouse; conditions: oral, 20 mg/kg/day qd
Mouse Smo G457S = Mouse Smo G457S (Mus musculus, UniProt P56726, G457S); format: cell-based
Procedure, shortened: as §1

Mouse Smo L225R, sequence (P56726 33-793 L225R): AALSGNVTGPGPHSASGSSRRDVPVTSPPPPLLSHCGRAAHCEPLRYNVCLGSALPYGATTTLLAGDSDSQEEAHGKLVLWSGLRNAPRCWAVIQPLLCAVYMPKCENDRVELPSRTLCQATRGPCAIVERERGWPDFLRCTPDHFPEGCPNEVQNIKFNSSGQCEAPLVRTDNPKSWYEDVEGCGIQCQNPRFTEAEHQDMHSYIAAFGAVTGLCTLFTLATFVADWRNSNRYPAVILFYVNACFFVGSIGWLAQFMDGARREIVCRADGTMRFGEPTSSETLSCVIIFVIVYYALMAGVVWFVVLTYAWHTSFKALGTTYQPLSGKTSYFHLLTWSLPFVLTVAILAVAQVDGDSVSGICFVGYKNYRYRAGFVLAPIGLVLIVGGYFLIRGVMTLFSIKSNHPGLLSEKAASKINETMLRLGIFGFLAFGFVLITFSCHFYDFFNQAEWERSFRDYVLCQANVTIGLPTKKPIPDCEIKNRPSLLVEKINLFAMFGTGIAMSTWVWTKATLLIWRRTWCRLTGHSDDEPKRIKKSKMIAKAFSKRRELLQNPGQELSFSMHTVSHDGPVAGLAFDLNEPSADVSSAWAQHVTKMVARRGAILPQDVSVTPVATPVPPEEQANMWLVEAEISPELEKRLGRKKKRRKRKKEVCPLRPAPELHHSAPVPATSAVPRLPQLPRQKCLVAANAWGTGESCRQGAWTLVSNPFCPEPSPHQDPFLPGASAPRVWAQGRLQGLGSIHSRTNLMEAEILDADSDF
human Smo, sequence (Q99835 28-787): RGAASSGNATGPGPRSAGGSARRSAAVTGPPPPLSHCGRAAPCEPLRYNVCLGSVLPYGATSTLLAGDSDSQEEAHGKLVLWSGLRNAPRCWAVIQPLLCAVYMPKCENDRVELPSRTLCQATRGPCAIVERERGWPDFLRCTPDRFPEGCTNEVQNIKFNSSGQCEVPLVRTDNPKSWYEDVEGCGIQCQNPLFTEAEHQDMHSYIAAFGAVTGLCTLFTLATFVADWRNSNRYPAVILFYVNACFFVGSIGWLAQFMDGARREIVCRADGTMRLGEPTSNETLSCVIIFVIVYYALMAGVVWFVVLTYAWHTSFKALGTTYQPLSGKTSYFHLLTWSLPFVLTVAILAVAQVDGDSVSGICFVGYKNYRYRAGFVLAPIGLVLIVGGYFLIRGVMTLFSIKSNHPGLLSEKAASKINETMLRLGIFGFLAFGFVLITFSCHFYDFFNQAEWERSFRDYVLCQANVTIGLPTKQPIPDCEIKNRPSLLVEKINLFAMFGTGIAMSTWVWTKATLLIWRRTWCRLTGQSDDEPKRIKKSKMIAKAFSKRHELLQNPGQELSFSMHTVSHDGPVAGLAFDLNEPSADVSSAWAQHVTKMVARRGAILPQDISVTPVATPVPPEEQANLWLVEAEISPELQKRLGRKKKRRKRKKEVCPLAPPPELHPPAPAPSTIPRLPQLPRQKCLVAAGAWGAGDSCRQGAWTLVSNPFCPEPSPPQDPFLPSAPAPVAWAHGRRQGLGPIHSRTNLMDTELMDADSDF
Mouse Smo Wild-type, sequence (P56726 33-793): as the sequence (P56726 33-793 L225R) above, with R193L counted along it
mouse Smo, sequence (P56726 33-793): as the sequence (P56726 33-793 L225R) above, with R193L counted along it
Mouse Smo N223D, sequence (P56726 33-793 N223D): as the sequence (P56726 33-793 L225R) above, with N191D, R193L counted along it
Mouse Smo S391N, sequence (P56726 33-793 S391N): as the sequence (P56726 33-793 L225R) above, with R193L, S359N counted along it
Mouse Smo G457S, sequence (P56726 33-793 G457S): as the sequence (P56726 33-793 L225R) above, with R193L, G425S counted along it
Mouse Smo D388N, sequence (P56726 33-793 D388N): as the sequence (P56726 33-793 L225R) above, with R193L, D356N counted along it

Compound: HhAntag
- growth of resistant tumor cells upon exposure (resistant tumor cells): largely unaffected

Compound: Nc1cc(C(F)(F)F)c(-c2cc(N3CCOCC3)nc(N3CCOCC3)n2)cn1 [NVP-BKM120, reference compound]
- tumor growth inhibition in established NVP-LDE225 resistant tumors ([1]; treatment of established NVP-LDE225 resistant tumors, data not shown): modest but not statistically significant tumor growth inhibition

- IC50 (Mouse Smo S391N): > 10000 nM
- IC50 (Mouse Smo Wild-type): 6 nM
- IC50 (Mouse Smo L225R): > 10000 nM
- IC50 (Mouse Smo N223D): > 10000 nM
- IC50 (Mouse Smo D388N): > 10000 nM
- IC50 (mouse Smo): 12 nM
- IC50 (human Smo): 11 nM
- IC50 (Mouse Smo G457S): 400 nM
Compound: Cc1c(C(=O)Nc2ccc(N3C[C@@H](C)O[C@@H](C)C3)nc2)cccc1-c1ccc(OC(F)(F)F)cc1 [NVP-LDE225]
- Gli1, Ptch1, Ptch2 and CyclinD1 mRNA expression in tumors [2]: Pronounced inhibition
- tumor response during initial treatment ([3]; Ptch+/−Hic1+/− allograft, oral): tumor regression
- number of complete regressions ([3]; Ptch+/−Hic+/− allograft, after 61 days of treatment, n=8, NVP-LDE225 80 mg/kg/day qd, NVP-BEZ235 40 mg/kg/day qd): 1
- expression of Hh pathway target gene Gli1 in tumors (Gli1 mRNA): completely suppressed
- tumor growth ([1]; 10 mg/kg/day, Ptch+/−p53−/− allograft): partial growth inhibition
